This test concerns Human adult epidermal keratinocytes. In words: Cell internalization in vitro. Format: cell-based. The gist of the method:
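FITC-labelled peptide carrier (1, 4, 7 or 10 mg/mL in medium; 30 or 120 min) on keratinocytes seeded on poly-D-lysine glass dishes, grown 24 h in supplemented EpiLife at 37 °C, 5% CO2. Free-carrier arm: 0.1 mg/mL labelled peptide, 15 min, ± 10 mg/mL unlabelled carrier. Medium-only control. Hoechst 33342 nuclear stain, Trolox-HBSS washes, ethidium bromide to exclude dead cells, then confocal imaging. Mean ± SD.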

Take “FITC-AC-TGSTQHQ-CG, Disulfide Bridge 2–10 (disulfide) [FITC-SPACE peptide]”: the “increase of uptake by addition of free SPACE peptide” value (15 min, 0.1 mg/mL FITC-SPACE peptide with vs without 10 mg/mL unlabeled SPACE peptide, mean ± SD n=3) was determined as 3.9±1.5 fold. In addition, the intracellular localization result (15 min, 0.1 mg/mL, absence of excess free SPACE peptide) is “localized primarily in punctate spots”; the intracellular localization entry (15 min, 0.1 mg/mL, with 10 mg/mL free SPACE peptide) is “cytoplasmic localization”; the intracellular localization entry (120 min, concentrations of 1–4 mg/mL) is recorded as “punctate fluorescent spots”; the intracellular localization result (120 min, higher concentrations (7, 10 mg/mL)) was “diffused throughout the cytoplasm”.

The record behind these values is PMC4425738 (Journal of controlled release : official journal of the …, 2014).
